Measured values from different studies.
Lines come from different studies, so protocols differ.
Target: Carbonic anhydrase 12 (CA12, Homo sapiens, UniProt O43570)
Observed: enzyme activity
Mode: inhibitor

| method | quantity | value | SMILES |
| --- | --- | --- | --- |
| absorbance | IC50 | 0.61 µM | CS(=O)(=O)Nc1ccc(Nc2nc(-c3cc4cc(Br)ccc4oc3=O)cs2)cc1Oc1ccccc1 |
| absorbance | IC50 | 0.88 µM | NS(=O)(=O)c1ccc(-c2ccc(Nc3ccncc3)cc2)cc1 |
| stopped-flow | Ki | 0.234 µM | N#CSCCCCOc1ccc2c(-c3ccccc3)cc(=O)oc2c1 |
| stopped-flow | Ki | 1.83 µM | Cc1ccc(OC(=O)c2ccc(=O)oc2)cc1 |
| stopped-flow | Ki | 0.0542 µM | Cc1cc(=O)oc2cc(OCCCCSC#N)ccc12 |
| absorbance | IC50 | 0.79 µM | CS(=O)(=O)Nc1ccc(Nc2nc(-c3cc4ccccc4oc3=O)cs2)cc1Oc1ccccc1 |
| stopped-flow | Ki | 54.8 µM | COc1ccc(-n2cc(COC(=O)c3ccc(=O)oc3)nn2)cc1 |
| absorbance | IC50 | 1.88 µM | COc1ccc2oc(=O)c(-c3csc(Nc4ccc(C(=O)O)cc4)n3)cc2c1 |
| stopped-flow | Ki | 82.8 µM | CC1CCCCC1OC(=O)c1ccc(=O)oc1 (stereo not shown) |
| absorbance | IC50 | 2.78 µM | NS(=O)(=O)c1ccc(-c2ccc(Nc3ccc(F)c(Cl)c3)cc2)cc1 |
